ChEMBL document CHEMBL1649137, “Genetic analysis of factors affecting susceptibility of Bacillus subtilis to daptomycin” (2009)
Converted amounts (≈) assume the structure as drawn.

Tests used:
Bacillus subtilis [1] = assay: Induction of yocH gene expression in Bacillus subtilis W168 by microarray analysis; format: functional
Outline: (§1)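 W168 grown in Ca2+-supplemented Mueller-Hinton broth at 37°C to OD600 0.4, split, and one half exposed to 1 μg/ml daptomycin for 20 min. Total RNA from three biological replicates; cDNA labeled with Alexa Fluor 555/647 and co-hybridized at 42°C for 16–18 h. Genes with summed intensity <20 or SD > mean were dropped. Fold change is treated/untreated signal, from ≥6 spot measurements.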

Bacillus subtilis [2] = assay: Induction of yuaF gene expression in Bacillus subtilis W168 by microarray analysis; format: functional; outline: as §1
Bacillus subtilis [3] = assay: Antibacterial activity against des gene-deficient Bacillus subtilis W168 mutant by liquid growth inhibition assay; format: functional
Outline: (§2)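 Daptomycin MIC by liquid growth inhibition. Overnight cultures diluted 1:100, grown to mid-log, rediluted to 5 × 10^5 CFU/ml in Mueller-Hinton broth with 50 mg/liter Ca2+. At least 10 concentrations near the predicted MIC, plus a no-drug control, added at start; 200 μl. OD600 read every 20 min for 24 h at 37°C with shaking. Inhibition: 24 h OD600 <0.05. MIC is the mode of at least triplicates.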

Bacillus subtilis [4] = assay: Induction of liaF gene expression in Bacillus subtilis W168 by microarray analysis; format: functional; outline: as §1
Bacillus subtilis [5] = assay: Antibacterial activity against sigMWX and pspA gene-deficient Bacillus subtilis CU1065 mutant by liquid growth inhibition assay; format: functional; outline: as §2
Bacillus subtilis [6] = assay: Induction of maf gene expression in Bacillus subtilis W168 by microarray analysis; format: functional; outline: as §1
Bacillus subtilis [7] = assay: Induction of bcrC gene expression in Bacillus subtilis W168 by microarray analysis; format: functional; outline: as §1
Bacillus subtilis [8] = assay: Decrease in hutM gene expression in Bacillus subtilis W168 by microarray analysis; format: functional; outline: as §1
Bacillus subtilis [9] = assay: Induction of liaS gene expression in Bacillus subtilis W168 by microarray analysis; format: functional; outline: as §1
Bacillus subtilis [10] = assay: Antibacterial activity against pssA gene-deficient Bacillus subtilis CU1065 mutant by liquid growth inhibition assay; format: functional; outline: as §2
Bacillus subtilis [11] = assay: Induction of yvrI gene expression in Bacillus subtilis W168 by microarray analysis; format: functional
Outline: (§3)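 W168 cultures in Mueller-Hinton broth with 50 mg/liter Ca2+, 37°C with shaking, grown to mid-log phase (OD600 0.4) from a 1:1,000 overnight dilution. Split: one half given 1 μg/ml daptomycin for 20 min, the other left untreated. Total RNA from three biological replicates; cDNA labeled with Alexa Fluor 555 or 647 and hybridized 16 to 18 h at 42°C. Induction = treated/untreated signal intensity, duplicate spots on three arrays.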

Bacillus subtilis [12] = assay: Induction of liaH gene expression in Bacillus subtilis W168 by microarray analysis; format: functional; outline: as §1
Bacillus subtilis [13] = assay: Induction of liaR gene expression in Bacillus subtilis W168 by microarray analysis; format: functional; outline: as §1
Bacillus subtilis [14] = assay: Antibacterial activity against ugtP gene-deficient Bacillus subtilis CU1065 mutant by liquid growth inhibition assay; format: functional; outline: as §2
Bacillus subtilis [15] = assay: Antibacterial activity against liaIH, mprF and pspA gene-deficient Bacillus subtilis CU1065 mutant by liquid growth inhibition assay; format: functional; outline: as §2
Bacillus subtilis [16] = assay: Decrease in ypeB gene expression in Bacillus subtilis W168 by microarray analysis; format: functional; outline: as §1
Bacillus subtilis [17] = assay: Antibacterial activity against mprF and ugtP gene-deficient Bacillus subtilis CU1065 mutant by liquid growth inhibition assay; format: functional; outline: as §2
Bacillus subtilis [18] = assay: Antibacterial activity against liaIH gene-deficient Bacillus subtilis W168 mutant by liquid growth inhibition assay; format: functional; outline: as §2
Bacillus subtilis [19] = assay: Antibacterial activity against sigXM and liaIH gene-deficient Bacillus subtilis CU1065 mutant by liquid growth inhibition assay; format: functional; outline: as §2
Bacillus subtilis [20] = assay: Decrease in degR gene expression in Bacillus subtilis W168 by microarray analysis; format: functional; outline: as §1
Bacillus subtilis [21] = assay: Antibacterial activity against liaH and sigW gene-deficient Bacillus subtilis CU1065 mutant by liquid growth inhibition assay; format: functional; outline: as §2
Bacillus subtilis [22] = assay: Decrease in lmrB gene expression in Bacillus subtilis W168 by microarray analysis; format: functional; outline: as §1
Bacillus subtilis [23] = assay: Antibacterial activity against liaIH and pspA gene-deficient Bacillus subtilis CU1065 mutant by liquid growth inhibition assay; format: functional; outline: as §2
Bacillus subtilis [24] = assay: Antibacterial activity against Bacillus subtilis CU1065 mutant by liquid growth inhibition assay; format: functional; outline: as §2
Bacillus subtilis [25] = assay: Increase in yfiC gene expression in Bacillus subtilis W168 by microarray analysis
Bacillus subtilis [26] = assay: Antibacterial activity against liaH and pspA gene-deficient Bacillus subtilis CU1065 mutant by liquid growth inhibition assay; format: functional; outline: as §2
Bacillus subtilis [27] = assay: Antibacterial activity against sigXW gene-deficient Bacillus subtilis CU1065 double mutant by liquid growth inhibition assay; format: functional; outline: as §2
Bacillus subtilis [28] = assay: Antibacterial activity against pspA gene-deficient Bacillus subtilis CU1065 mutant by liquid growth inhibition assay; format: functional; outline: as §2
Bacillus subtilis [29] = assay: Induction of yhcY gene expression in Bacillus subtilis W168 by microarray analysis; format: functional; outline: as §1
Bacillus subtilis [30] = assay: Induction of yuaG gene expression in Bacillus subtilis W168 by microarray analysis; format: functional; outline: as §1
Bacillus subtilis [31] = assay: Induction of yoeB gene expression in Bacillus subtilis W168 by microarray analysis; format: functional; outline: as §1
Bacillus subtilis [32] = assay: Antibacterial activity against Bacillus subtilis CU1065 harboring IPTG-induced pgsA by liquid growth inhibition assay; format: functional; outline: as §2
Bacillus subtilis [33] = assay: Induction of yqjL gene expression in Bacillus subtilis W168 by microarray analysis; format: functional; outline: as §1
Bacillus subtilis [34] = assay: Induction of ypbG gene expression in Bacillus subtilis W168 by microarray analysis; format: functional; outline: as §1
Bacillus subtilis [35] = assay: Induction of liaI gene expression in Bacillus subtilis W168 by microarray analysis; format: functional; outline: as §1
Bacillus subtilis [36] = assay: Induction of ywrE gene expression in Bacillus subtilis W168 by microarray analysis; format: functional; outline: as §3
Bacillus subtilis [37] = assay: Antibacterial activity against mprF and pssA gene-deficient Bacillus subtilis CU1065 mutant by liquid growth inhibition assay; format: functional; outline: as §2
Bacillus subtilis [38] = assay: Decrease in rpsT gene expression in Bacillus subtilis W168 by microarray analysis; format: functional; outline: as §1
Bacillus subtilis [39] = assay: Antibacterial activity against sigW and pspA gene-deficient Bacillus subtilis CU1065 mutant by liquid growth inhibition assay; format: functional; outline: as §2
Bacillus subtilis [40] = assay: Decrease in ywdE gene expression in Bacillus subtilis W168 by microarray analysis; format: functional; outline: as §1
Bacillus subtilis [41] = assay: Decrease in yvcB gene expression in Bacillus subtilis W168 by microarray analysis; format: functional; outline: as §1
Bacillus subtilis [42] = assay: Decrease in yxeM gene expression in Bacillus subtilis W168 by microarray analysis; format: functional; outline: as §1
Bacillus subtilis [43] = assay: Antibacterial activity against liaIHGFSR gene-deficient Bacillus subtilis W168 mutant by liquid growth inhibition assay; format: functional; outline: as §2
Bacillus subtilis [44] = assay: Antibacterial activity against wild-type Bacillus subtilis; format: functional; outline: as §2
Bacillus subtilis [45] = assay: Decrease in yvpB gene expression in Bacillus subtilis W168 by microarray analysis; format: functional; outline: as §1
Bacillus subtilis [46] = assay: Decrease in rpmB gene expression in Bacillus subtilis W168 by microarray analysis; format: functional; outline: as §1
Bacillus subtilis [47] = assay: Decrease in yvkN gene expression in Bacillus subtilis W168 by microarray analysis; format: functional; outline: as §1
Bacillus subtilis [48] = assay: Induction of murG gene expression in Bacillus subtilis W168 by microarray analysis; format: functional; outline: as §1

For `CCCCCCCCCC(=O)N[C@@H](Cc1c[nH]c2ccccc12)C(=O)N[C@H](CC(N)=O)C(=O)N[C@@H](CC(=O)O)C(=O)N[C@@H]1C(=O)NCC(=O)N[C@@H](CCCN)C(=O)N[C@@H](CC(=O)O)C(=O)N[C@H](C)C(=O)N[C@@H](CC(=O)O)C(=O)NCC(=O)N[C@H](CO)C(=O)N[C@@H]([C@H](C)CC(=O)O)C(=O)N[C@@H](CC(=O)c2ccccc2N)C(=O)O[C@@H]1C`, the fold change (FC) (Bacillus subtilis [1]) was 0.5, the “fold change (FC)” value (Bacillus subtilis [2]) was 4.8 and the MIC (Bacillus subtilis [3]) was 0.9 µg/mL (≈ 0.555 µM). For the same compound, the “fold change (FC)” value (Bacillus subtilis [4]) was 149, the MIC (Bacillus subtilis [5]) was 0.5 µg/mL (≈ 0.309 µM) and the “fold change (FC)” value (Bacillus subtilis [6]) was 2.5. The “fold change (FC)” value (Bacillus subtilis [7]) was 3.1, the fold change (FC) (Bacillus subtilis [8]) was 3.2 and the “fold change (FC)” value (Bacillus subtilis [9]) was 126. For the same compound, the MIC (Bacillus subtilis [10]) was 1 µg/mL (≈ 0.617 µM), the “fold change (FC)” value (Bacillus subtilis [11]) was 574 and the “fold change (FC)” value (Bacillus subtilis [12]) was 1336. The “fold change (FC)” value (Bacillus subtilis [13]) was 75, the MIC (Bacillus subtilis [14]) was 0.9 µg/mL (≈ 0.555 µM) and the MIC (Bacillus subtilis [15]) was 0.2 µg/mL (≈ 0.123 µM). For the same compound, the fold change (FC) (Bacillus subtilis [16]) was 3.1, the MIC (Bacillus subtilis [17]) was 0.6 µg/mL (≈ 0.37 µM) and the MIC (Bacillus subtilis [18]) was 0.4 µg/mL (≈ 0.247 µM). For the same compound, the MIC (Bacillus subtilis [19]) was 0.2 µg/mL (≈ 0.123 µM), the “fold change (FC)” value (Bacillus subtilis [20]) was 0.5 and the MIC (Bacillus subtilis [21]) was 0.3 µg/mL (≈ 0.185 µM). The “fold change (FC)” value (Bacillus subtilis [22]) was 0.5, the MIC (Bacillus subtilis [23]) was 0.2 µg/mL (≈ 0.123 µM) and the MIC (Bacillus subtilis [24]) was 1 µg/mL (≈ 0.617 µM). For the same compound, the fold change (FC) (Bacillus subtilis [25]) was 3.5, the MIC (Bacillus subtilis [26]) was 0.2 µg/mL (≈ 0.123 µM) and the MIC (Bacillus subtilis [27]) was 0.9 µg/mL (≈ 0.555 µM). The MIC (Bacillus subtilis [28]) was 1 µg/mL (≈ 0.617 µM), the “fold change (FC)” value (Bacillus subtilis [29]) was 3.3 and the “fold change (FC)” value (Bacillus subtilis [30]) was 2. The “fold change (FC)” value (Bacillus subtilis [31]) was 2.1, the MIC (Bacillus subtilis [32]) was 1 µg/mL (≈ 0.617 µM) and the “fold change (FC)” value (Bacillus subtilis [33]) was 7.8. The “fold change (FC)” value (Bacillus subtilis [34]) was 3.6, the “fold change (FC)” value (Bacillus subtilis [35]) was 1294 and the “fold change (FC)” value (Bacillus subtilis [36]) was 2.1. The MIC (Bacillus subtilis [37]) was 0.9 µg/mL (≈ 0.555 µM), the “fold change (FC)” value (Bacillus subtilis [38]) was 0.5 and the MIC (Bacillus subtilis [39]) was 0.8 µg/mL (≈ 0.494 µM). The fold change (FC) (Bacillus subtilis [40]) was 9.9, the fold change (FC) (Bacillus subtilis [41]) was 27 and the “fold change (FC)” value (Bacillus subtilis [42]) was 0.4. For the same compound, the MIC (Bacillus subtilis [43]) was 0.3 µg/mL (≈ 0.185 µM), the MIC (Bacillus subtilis [44]) was 1 µg/mL (≈ 0.617 µM) and the fold change (FC) (Bacillus subtilis [45]) was 14. For the same compound, the “fold change (FC)” value (Bacillus subtilis [46]) was 0.5, the “fold change (FC)” value (Bacillus subtilis [47]) was 26 and the “fold change (FC)” value (Bacillus subtilis [48]) was 2.4.
